Assay results gathered from unrelated publications.
Each line is one published result; the experiments were not run side by side.
Organism: Aspergillus niger
Observed: microbial growth

With Cc1ccc(C)n1-c1ccc(-c2nnc(S)s2)cc1 the MIC was 125 µg/mL (broth dilution; ATCC6275).
The MIC of O=C(O)c1cn(C2CC2)c2cc(N3CCNCC3)c(F)cc2c1=O is reported as 25.5 µM (broth dilution).
With Clc1ccccc1C(c1ccccc1)(c1ccccc1)n1ccnc1 the inhibition zone was 25 mm (disc diffusion; 20000 µg/mL).
With Clc1ccccc1C(c1ccccc1)(c1ccccc1)n1ccnc1 the inhibition zone was 18 mm (disc diffusion; 100 µg/mL).
Cc1ccc(C)n1-c1ccc(-c2n[nH]c(=S)[nH]2)cc1 gave an MIC of > 500 µg/mL (broth dilution; ATCC6275).
O=C1NN=C(N=Cc2ccc(O)cc2O)C1=NNn1c(-c2ccccc2)nc2ccccc2c1=O has an MIC of 107 µM (broth dilution).
The MIC of CSc1ccc(-c2nc3ccc(C)cc3[nH]2)cc1 is reported as 64 µg/mL (ATCC16404).
With Cc1ccc(C)n1-c1ccc(-c2nnc(-c3ccc(O)cc3)[nH]2)cc1 the MIC was 31.2 µg/mL (broth dilution; ATCC6275).
With CC1=NN(CNC(=O)c2ccccc2)C(=O)C1=NNn1c(-c2ccccc2)nc2ccccc2c1=O the MIC was 104 µM (broth dilution).
Cc1ccc2nc(-c3cc(Br)ccc3O)[nH]c2c1 has an MIC of 256 µg/mL (ATCC16404).
For CC1=NN(CNC(=O)c2ccccn2)C(=O)C1=NNn1c(-c2ccccc2)nc2ccccc2c1=O, the MIC was 104 µM (broth dilution).
The MIC of Cc1ccc2nc(-c3ccc(Cl)c(Cl)c3)[nH]c2c1 is reported as 32 µg/mL (ATCC16404).
Cc1cc(=O)[nH]n1C(=O)c1ccc(-n2c(C)ccc2C)cc1 gave an MIC of 250 µg/mL (broth dilution; ATCC6275).
For Oc1ccc(Br)cc1-c1nc2ccccc2[nH]1, the MIC was 512 µg/mL (ATCC16404).
For O=C1NN=C(N=Cc2ccccc2)C1=NNn1c(-c2ccccc2)nc2ccccc2c1=O, the MIC was 57.1 µM (broth dilution).
Cc1ccc(C)n1-c1ccc(-c2nnc(-c3ccc(Br)cc3)[nH]2)cc1 has an MIC of 4 µg/mL (broth dilution; ATCC6275).
The MIC of Cc1ccc2nc(-c3ccco3)n(Cc3ccccc3)c2c1 is reported as 512 µg/mL (ATCC16404).
